# RAM network inh: inhibitors of the yeast RAM network; actives 1.8% (n = 190,000); S. cerevisiae dse1pr::URA3 reporter, 5-FOA growth OD615, 2 d; analog-sensitive cbk1-as2 kinase mutant strain; inhibition, % at 50 µM;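 active = inhibition above a set limit, 3 SD over mean compound inhibition, cut at about 8.4% in these data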;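 note: 0% = DMSO-only wells with no growth and 100% = 10 µM 1-NA-PP1 full growth; inhibition rescues growth on 5-FOA so higher OD means more RAM inhibition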
# Yeast life ext: extends the lifespan of yeast; S. cerevisiae growth with nicotinamide, OD615; deaD strain in restrictive glucose medium; AID 775; actives 0.68% (n = 130,000); inhibition of the nicotinamide effect, % at 10 µM;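 active = inhibition above a set limit, placed 3 SD over the median of all compounds, cut at about 26% in these data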;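 note: 0% = nicotinamide-treated wells and 100% = cells grown without nicotinamide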
#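 System: Modified budding yeast, DeaD strain | Buffer or medium: Restrictive glucose medium | Also added: 1.5 mM nicotinamide | Doses: 10 µM single point, 0.25% DMSO | Schedule: 48 h compound exposure at 30 °C, humidified | Detection: Absorbance at 615 nm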
# Yeast growth inh: reduces growth of yeast BB579 in restrictive medium; S. cerevisiae BB579 growth, OD615, 48 h; inhibition, % at 10 µM; actives 0.51% (n = 140,000);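 active = inhibition above a set limit, 3 SD over the mean compound inhibition, cut at about 44% in these data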
#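 Assay system: S. cerevisiae DeaD strain BB579 yeast. Medium: CSMM-D restrictive synthetic medium containing dextrose (glucose). Times: 4 h cell preincubation, 48 h compound exposure, 30 °C humidified. Signal: OD615 turbidity measurement. Benchmarks: positive control amphotericin B 10 µg/mL.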
# SDO1 yeast rescue: compounds rescuing growth of sdo1-depleted yeast, bone marrow failure model | S. cerevisiae sdo1-depleted JHY4D growth rescue, OD600 30 h; stronger effect = higher value; pdr5 snq2 efflux-pump mutant strain | z-score at 10 µM | actives 0.21% (n = 140,000) | AID 817;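 active = z-score above 3 at both the 24 hr and the 30 hr optical density reads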;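 note: z-score against mean and SD of all compound wells on the same plate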
# SDO1 rescue DR: confirmation of growth rescue in SDO1-depleted yeast, bone marrow failure | actives 44% (n = 440) | shares compounds with SDO1 yeast rescue | OD recovery (concentration not given with the values) | S. cerevisiae JHY4D (SDO1-depleted) growth rescue, OD600, 30 h; stronger effect = higher value; efflux-deficient strain, SNQ2 and PDR5 mutated;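 active = yeast growth recovered at 30 hours, either rising with dose fitted slope above 0.001 or with average optical density gain above 0.07, some results past the limit were not filed as active; inactive = growth falling with dose or no effect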;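 note: gain in OD600 from 0 h to 30 h averaged across all seven doses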
# * hit, by the source's call; . = not tested or not shown; [ ] = remark or other dose. In the library only some 2.7% were active in any assay of this set; here they are far more common.
SMILES,RAM network inh,Yeast life ext,Yeast growth inh,SDO1 yeast rescue,SDO1 rescue DR
Cn1nc(C(F)(F)F)c(/C=N/OC(=O)c2ccc(Cl)cc2)c1Cl,5,-7,-30,-0.44,.
O=C(O)c1cnn(-c2nc(-c3ccc(F)cc3)cs2)c1C(F)(F)F,2,.,.,.,.
CC(C)Cc1cc(C(=O)N2CCCC(CCC(=O)N(C)CCc3ccccn3)C2)no1 (stereo not drawn),1,.,.,.,.
COC(=O)c1cc(C(=O)OC)[nH]n1,1,.,.,.,.
O=C(C(c1ccccc1)c1ccccc1)N(Cc1ccco1)C1CCS(=O)(=O)C1 (stereo not drawn),2,-9,-36,16*,0.089*
COc1ccc(CNC(=O)CN2C(=O)C3C4C=CC(C4)C3C2=O)cc1 (stereo not drawn),0,.,.,.,.
COc1cc(/C=C2\C(=N)N3N=CSC3=NC2=O)cc(Br)c1OC(=O)c1ccco1,2,.,.,.,.
O=C(OCC(CO)OC(CO)n1ccc(=O)[nH]c1=O)c1ccccc1 (stereo not drawn),2,-1,-30,7.7*,0.06
CCN(CC)S(=O)(=O)c1ccc(-c2nnc(SCC(=O)Nc3ccc(OC)c(OC)c3)o2)cc1,1,-15,-15,2.8,0.064
CCc1ccccc1NC(=O)CC(O)(C(=O)OC)C(F)(F)F (stereo not drawn),1,-2,-16,3.1*,0.066
Cc1oc2cc(O)ccc2c(=O)c1-c1cnn(-c2ccccc2)c1,3,-3,-28,5*,0.064
O=C(CC12CC3CC(CC(C3)C1)C2)NCC(=O)N1CCCC1,5,-15,-38,4*,0.054
NC(=S)Nn1c(-c2ccccc2)nc2ccccc2c1=O,1,-1,-9,11*,0.06
Cc1nc(C)c(-c2nnc(-c3ccc(C(C)(C)C)cc3)o2)cc1C(=O)NN,6,-1,-27,0.51,.
O=C(/C=C/c1ccc(S(=O)(=O)NCc2ccco2)cc1)N1CCN(c2ccccc2)CC1,5,.,.,.,.
Cc1cc(Cl)c(OCCCNCc2ccccc2)c(Br)c1,0,-10,-1,4.2*,0.058
O=[N+]([O-])c1ccc(N/N=C\c2ccccc2OCc2ccccc2)cc1,5,5,-8,1.8,0.06
CCOC(=O)c1cc2ccc3ccccc3c2s1,1,.,-38,-0.74,.
CCC(=O)NC(=S)Nc1cccc(Cl)c1N1CCCCC1,3,-14,-50,-0.5,.
COc1ccc(NC(=S)NCc2cccn2C)cc1,1,.,.,.,.
O=C(NCc1ccco1)c1ccc(Br)c(S(=O)(=O)N2CCCCC2)c1,0,-11,13,4.7*,0.072*
COc1ccc(Cl)cc1NC(=O)C1(c2cccs2)CCOCC1,-1,.,.,.,.
COCCn1c(SCC#N)nnc1-c1ccc(OC)cc1,-1,.,-42,9*,0.058
O=C(/C=C/c1ccccc1)OCCCN=C1NS(=O)(=O)c2ccccc21,1,.,.,.,.
COc1ccccc1S(=O)(=O)Cc1ccc(C(=O)N2CCOCC2)o1,1,3,-32,3.2*,0.044
SMILES,RAM network inh,Yeast life ext,Yeast growth inh,SDO1 yeast rescue,SDO1 rescue DR
Cc1cc(O)c(-c2cc(C(=O)Nc3ccc(S(=O)(=O)N4CCOCC4)cc3)[nH]n2)cc1C,2,3,-98,1.6,0.091*
Cc1sc2ncnc(NCCCN3CCCC3=O)c2c1C,2,.,.,.,.
COc1ccc(/C=C(\NC(=O)c2ccccc2)C(=O)OC[C@@H]2CCC[N+]3(C)CCCCC23)cc1OC (stereo partly drawn),4,.,.,.,.
CC(=O)c1sc(NC(=O)c2cc3c(C)nn(-c4ccccc4)c3s2)nc1C,2,-4,-38,4*,0.11*
O=C(NCc1ccc2c(c1)OCO2)c1cc(-c2ccc(Cl)cc2Cl)on1,8,-6,-41,0.92,0.024
CC1=C(C)CC(C(=O)NCc2ccc3c(c2)OCO3)C(C(=O)O)C1 (stereo not drawn),1,4,-27,2.3,0.075*
COC(=O)CSc1nc(C)cc(C)c1C#N,1,.,.,.,.
COc1ccccc1NC(=O)c1ccc(COc2ccc3c(c2)CCC3)cc1,8,9,-42,-0.74,.
C=CCn1c(=NC(=O)c2sc3ccccc3c2Cl)sc2cc(S(N)(=O)=O)ccc21,7,5,-49,2.1,.
CC12CCC(c3c1nc1ccccc1[n+]3[O-])C2(C)C (stereo not drawn),2,7,-3,5.4*,0.08*
CCOc1ccc(N(CC(=O)NCc2ccccc2)S(C)(=O)=O)cc1,2,-8,-8,5.5*,0.086*
Cc1ccccc1C(=O)NC(=S)Nc1ccc2[nH]c(=O)[nH]c2c1,1,.,.,.,.
Cc1ccc2cc(C#N)c(SCC(=O)N3CCCc4ccccc43)nc2c1,2,3,4,-0.95,.
O=C(CCSCCc1ccncc1)NCCCN1CCOCC1,3,-13,-50,2.6,0.1*
O=S(=O)(c1ccc(Cl)c(NC(=S)Nc2cccc(O)c2)c1)N1CCOCC1,0,27*,-4,15*,0.04
Cc1nn(-c2ccccc2)c(C)c1C(=O)OCC(=O)N1c2ccccc2NC(=O)C1(C)C,3,-4,-9,14*,0.051
O=C(CSCc1cccc(CSCC(=O)Nc2ccc3ccccc3c2)n1)Nc1ccc2ccccc2c1,7,-6,-67,-0.67,.
O=C(Nc1ccccc1)c1ccc(NCC2CCCO2)c([N+](=O)[O-])c1 (stereo not drawn),1,-4,-29,11*,0.086*
CCC(Sc1nc2c(cnn2-c2ccc(Cl)cc2)c(=O)[nH]1)C(=O)OC (stereo not drawn),4,3,-17,-1.6,.
CC(=O)N1CCC(=NNc2ccc(S(=O)(=O)N3CCOCC3)cc2[N+](=O)[O-])CC1,0,-2,-14,12*,0.044
Cc1ccc(CO/N=C\Cc2snc(Sc3ncc(C(F)(F)F)cc3Cl)c2C#N)cc1,3,1,-77,3.7*,0.049
NC(=O)COc1ccc(=O)n(-c2ccccc2)n1,0,-11,-23,1.4,.
COc1ccc(C(CNC(=O)c2cc(C)oc2C)N2CCOCC2)cc1 (stereo not drawn),1,-5,-47,1.5,0.082*
CCOc1ccc(N(CC)C(=O)c2nn(-c3ccc(OC)cc3)c(=O)c3c2c2ccccc2n3C)cc1,4,.,.,.,.
COc1ccc(NC(=O)C2CCCCN2S(=O)(=O)c2ccc(F)cc2)cc1 (stereo not drawn),2,-6,8,0.85,0.042
Cc1ccc(NC(=O)COC(=O)CCc2ccc(S(=O)(=O)N3CCOCC3)cc2)cc1F,1,.,.,.,.
COc1ccc(OC)c(/C=N/N(C)c2ccccc2)c1,0,-18,-77,-0.76,.
Cc1cc(C)c(-c2c(O)c3c(n(C)c2=O)CC(C)(C)CC3=O)c(C)c1,1,5,-10,10*,0.08*
CCOc1cc2c3c(c1)C1(OCCO1)C(=O)N3C(C)(C)CC2C (stereo not drawn),1,0,-33,-0.06,.
